Screening data from PubChem.
CHOP UPR activ: activators of apoptotic CHOP UPR arm, primary screen, cell-based, CHO-CHOP luciferase reporter, luminescence, uHTS. UPR activation; percent of tunicamycin response over DMSO baseline. activation, % at 10 µM. hit rate 0.34% among 330,000. AID 449763, 2010;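 active means at 10 µM dose, activation of 40% or more, normalized to positive control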;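 further: 100% = tunicamycin at 10 µg/mL and 0% = DMSO alone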
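Test system: CHO-CHOP cells, stable luciferase reporter of PERK-eIF2a-CHOP signalling | Quantity: 500 CHO-CHOP cells per well | Buffer or medium: F12 plus 10% serum | Compound dosing: 10 µM single point, 0.5% DMSO | Schedule: 6 h compound treatment, 37 °C | Signal: Luciferase luminescence | Control set: Tunicamycin high control, DMSO low control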
CHOP inhibitor: inhibitors of CHOP promoter induction, primary screen, cell-based, unfolded protein response, luciferase reporter. CHO-K1 CHOP-promoter luciferase, tunicamycin-induced, 15-18 h. inhibition, % at 10 µM. hit rate 3.8% among 220,000. AID 2732, 2010;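 active means compounds that reduced the stress-induced luciferase reporter signal by more than about 70% of percent inhibition, limit read from the data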;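 further: 0% = tunicamycin plus vehicle and 100% = wells without tunicamycin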
697 NFkB inh: inhibitors of PMA/ionomycin-induced NF-kB reporter, 697 cells, primary screen, B-cell NF-kB inhibitor project, cell-based, luminescence, uHTS. inhibition, % at 4 µM. hit rate 0.33% among 330,000. 697 B-cell NF-kB luciferase reporter, 16 h; in the data active means inhibition above about 35%
Jurkat NFkB inh: inhibitors of induced NF-kB luciferase reporter, primary screen, TCR NF-kB activation inhibitor project, cell-based, luminescence, uHTS; hit rate 0.53% among 330,000; inhibition, % at 4 µM; Jurkat, PMA/ionomycin-induced NF-kB luciferase reporter; in the data active means inhibition above about 50%
XBP1 UPR activ: activators of adaptive XBP1 UPR arm, primary screen, cell-based, CHO-XBP1 luciferase reporter, luminescence, uHTS. activation, % at 20 µM. hit rate 0.33% among 330,000. IRE1-XBP1 UPR activation; percent of tunicamycin response, DMSO as zero;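 active means versus positive control, 20 µM dose yields 30% or more activation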;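 further: 100% = tunicamycin at 10 µg/mL and 0% = DMSO only wells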
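Assay system: IRE1-XBP1 luciferase reporter CHO line. Input: 1000 cells/well. Buffer or medium: F12 with 10% serum. Doses: 20 µM, 1% DMSO. Times: overnight seeding at 37 °C, 6 h compound treatment at 37 °C. Technique: Steady-Glo luciferase glow luminescence, 10 min after reagent addition.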
UPR XBP1 confirm: IRE1-XBP1 UPR arm activators, confirmation, cell-based, CHO-XBP1 luciferase reporter, luminescence, single concentration | shares compounds with XBP1 UPR activ | activation, % at 20 µM | hit rate 63% among 1,000 | AID 485299, 2010;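 active means reporter signal at least 30% of the positive control's activation in two or more of four replicate wells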;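 further: plate controls were DMSO negative control for no effect and tunicamycin 10 µg/mL positive control for full effect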
The depositor's hits bear a star. This is one part of a sample in which hits are shown more often than they occur.

For CC(/C=C/C=C/c1ccccc1)=N/NC(=O)C(O)c1ccccc1 (configuration not stated) the results were CHOP UPR activ 1, CHOP inhibitor 18, 697 NFkB inh -15, Jurkat NFkB inh 7 and XBP1 UPR activ 0.
For O=C(OC(C(=O)NCc1ccc(F)cc1)c1ccccc1)c1ccco1 (configuration not stated) the results were CHOP UPR activ 0, 697 NFkB inh 12, Jurkat NFkB inh 1 and XBP1 UPR activ 0.
`CC1=CC(C)[C@H](/C=N/n2c(=O)[nH]c3c([nH]c4ccc(Br)cc43)c2=O)C(C)C1` (some centres not stated) gave CHOP UPR activ 30, CHOP inhibitor -8, 697 NFkB inh 11, Jurkat NFkB inh 23, XBP1 UPR activ 80* and UPR XBP1 confirm 100*.
For Cc1cc2c(cc1C)CSC(c1ccc3ccccc3c1O)SC2 the results were CHOP UPR activ -2, CHOP inhibitor 65, 697 NFkB inh -100, Jurkat NFkB inh -10 and XBP1 UPR activ -2.
For COc1ccc(C(C)=O)cc1COc1ccccc1[N+](=O)[O-] the results were CHOP UPR activ 0, CHOP inhibitor 28, 697 NFkB inh 7, Jurkat NFkB inh 22 and XBP1 UPR activ 6.
For Cc1cccc2sc(NC(=O)c3ccc(Cl)s3)nc12 the results were CHOP UPR activ 4, CHOP inhibitor 56, 697 NFkB inh -56, Jurkat NFkB inh -9 and XBP1 UPR activ 10.
For CN(C)CCOc1ccc(-c2c(-c3ccccc3)sc3ccccc23)cc1 the results were CHOP UPR activ 4, 697 NFkB inh 13, Jurkat NFkB inh -9, XBP1 UPR activ 60* and UPR XBP1 confirm 55*.
COc1ccc(-c2ccc3c(c2)S(=O)(=O)c2cccc(C(=O)NCCOc4ccccc4Cl)c2C3=O)cc1OC was read as CHOP UPR activ 24, 697 NFkB inh 2, Jurkat NFkB inh -9, XBP1 UPR activ 94* and UPR XBP1 confirm 46*.
CC(C)N(C(=O)[C@H]1C[C@H](CC(=O)NCC23CC4CC(CC(C4)C2)C3)C(=O)N2CCc3c([nH]c4ccc(Cl)cc34)[C@]12C)C(C)C was read as CHOP UPR activ 9, 697 NFkB inh 17, XBP1 UPR activ 39* and UPR XBP1 confirm 50*.
`COc1cccc(C2Nc3ccc4ccccc4c3C3=C2C(=O)CCC3)c1O` (configuration not stated) gave CHOP UPR activ 2, 697 NFkB inh -14, Jurkat NFkB inh -23, XBP1 UPR activ 57* and UPR XBP1 confirm 8.
Screening Cn1cc(S(=O)(=O)NCc2ccc(Cl)cc2)c(=O)n(C)c1=O returned CHOP UPR activ 3, CHOP inhibitor -6, 697 NFkB inh -25, Jurkat NFkB inh 5 and XBP1 UPR activ -1.
For Cc1c(Cl)cccc1NC(=O)COC(=O)c1ccc(CN2CCCC2=O)cc1 the results were CHOP UPR activ 0, 697 NFkB inh 2, Jurkat NFkB inh 2 and XBP1 UPR activ 0.
Screening Clc1ccc(C2=Nn3c(nnc3-c3cc(-c4ccccc4)n[nH]3)SC2)cc1 returned CHOP UPR activ 14, CHOP inhibitor -27, 697 NFkB inh -13, Jurkat NFkB inh -4, XBP1 UPR activ 66* and UPR XBP1 confirm 51*.
For CCCCC(=O)NC(c1ccccc1)c1ccc2cccnc2c1O (configuration not stated) the results were CHOP UPR activ 5, 697 NFkB inh -10, Jurkat NFkB inh 42 and XBP1 UPR activ 2.
CC1CCCCN1C(=O)CSc1nnc(CSc2ncccn2)n1C (configuration not stated) was read as CHOP UPR activ -1, CHOP inhibitor 8, 697 NFkB inh 7, Jurkat NFkB inh -16 and XBP1 UPR activ 0.
For O=C1C2C3C=CC(CC3)C2C(=O)N1/N=C/c1ccc(O)c(O)c1 (configuration not stated) the results were CHOP UPR activ 23, CHOP inhibitor 9, 697 NFkB inh -85, Jurkat NFkB inh -5, XBP1 UPR activ 45* and UPR XBP1 confirm 18.
CCOC(=O)/C(=N\Nc1ccc(C(C)=O)cc1)c1csc(Nc2ccccc2)n1 was read as CHOP UPR activ 7, CHOP inhibitor 46, 697 NFkB inh -57, Jurkat NFkB inh -1, XBP1 UPR activ 46* and UPR XBP1 confirm 94*.
`COc1cnc(-c2ccccn2)nc1Oc1ccc(Cl)c2ccccc12` gave CHOP UPR activ 28, CHOP inhibitor 81*, 697 NFkB inh -8, Jurkat NFkB inh 3, XBP1 UPR activ 31* and UPR XBP1 confirm 24.
For CCNC(=O)c1ccccc1SCc1ccccc1 the results were CHOP UPR activ -1, CHOP inhibitor -21, 697 NFkB inh -10, Jurkat NFkB inh -2 and XBP1 UPR activ 0.
Screening O=C(Cc1ccccc1F)Nc1nc(-c2ccc(F)c(F)c2)cs1 returned CHOP UPR activ 6, 697 NFkB inh -12, Jurkat NFkB inh -20 and XBP1 UPR activ 1.
Screening O=C(NCc1ccccc1Cl)C1CCCN(S(=O)(=O)c2cccc3nonc23)C1 (configuration not stated) returned CHOP UPR activ 0, 697 NFkB inh -5, Jurkat NFkB inh 18 and XBP1 UPR activ -8.
For Cc1ccc(-n2c(C)cc(C(=S)N3CCOCC3)c2C)cc1C the results were CHOP UPR activ 2, CHOP inhibitor 16, 697 NFkB inh -11, Jurkat NFkB inh 7 and XBP1 UPR activ -2.
Screening CC(C)(c1ccccc1)c1ccc(OCC(O)CNC2CCN(Cc3ccccc3)CC2)cc1 (configuration not stated) returned CHOP UPR activ 12, CHOP inhibitor 11, 697 NFkB inh -18, Jurkat NFkB inh 6, XBP1 UPR activ 53* and UPR XBP1 confirm 9.
`O=C1NC(=Nc2ccc(O)cc2)S/C1=C\C=C\c1ccco1` gave CHOP UPR activ 4, CHOP inhibitor -9, 697 NFkB inh -4, Jurkat NFkB inh -8, XBP1 UPR activ 31* and UPR XBP1 confirm 4.
O=C(CCNS(=O)(=O)c1ccc(OC(F)(F)F)cc1)NC1CC1 was read as CHOP UPR activ -2, 697 NFkB inh -3, Jurkat NFkB inh -10 and XBP1 UPR activ -3.
`CC(=O)Oc1ccc(N2C(=O)C3C(C2=O)C2(C)C=CC3(C)O2)cc1` (configuration not stated) gave CHOP UPR activ 5, 697 NFkB inh -25, Jurkat NFkB inh -1 and XBP1 UPR activ 0.
